pIC50: −log10 of the molar value.
Key:
RAW264.7 [1] = experiment: Inhibition of LPS-induced NFkappaB (unknown origin) activation expressed in mouse RAW264.7 cells at 4 uM pretreated for 30 mins followed by LPS-stimulation after 8 hrs by luciferase reporter gene assay relative to control; type: cell-based; conditions: Homo sapiens
How it was run: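 RAW264.7 cells stably carrying an NF-κB luciferase reporter were pretreated with compounds for 30 min at 4, 2, 1 and 0.5 μM. They were then stimulated with 1 μg/mL LPS for 8 h. Luciferase activity was measured in triplicate. BAY11-7082 at 5 μM served as positive control.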

OS-RC-2 = experiment: Cytotoxicity against human OS-RC2 cells after 72 hrs by CCK8 assay; type: functional, cell-based; conditions: OS-RC-2, 72 h
How it was run: (§1)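 ACHN cells grown in MEM with 10% FBS; OS-RC-2 and 786-O cells grown in RPMI1640 with 10% FBS. Seeded at 400 to 800 cells/well and treated with a 9-point series from 100 down to 0.00153 μM, or solvent control, for 72 h. Viability read by CCK-8 absorbance at 450 nm in triplicate. IC50 taken from dose–response curves.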

786-0 [2] = experiment: Cytotoxicity against human 786-O cells after 72 hrs by CCK8 assay; type: functional, cell-based; conditions: 786-0, 72 h; how it was run: as §1
ACHN = experiment: Cytotoxicity against human ACHN cells after 72 hrs by CCK8 assay; type: functional, cell-based; how it was run: as §1
RAW264.7 [3] = experiment: Cytotoxicity against mouse RAW264.7 cells at 0.5 to 4 uM after 8 hrs by MTT assay; type: cell-based; conditions: raw264.7, 8 h
How it was run: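 Luciferase-reporter RAW264.7 cells received compounds at 4, 2, 1 and 0.5 μM for 30 min, then 1 μg/mL LPS for 8 h. Viability at these concentrations was assessed by MTT.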

786-0 [4] = experiment: Cell cycle arrest in human 786-O cells assessed as accumulation at G0/G1 phase at 1 uM after 72 hrs by propidium iodide staining based flow cytometric method (reference value: 44.95%); type: functional
786-0 [5] = experiment: Cell cycle arrest in human 786-O cells assessed as accumulation at G2/M phase at 2 uM after 72 hrs by propidium iodide staining based flow cytometric method (reference value: 12.29%); type: functional
786-0 [6] = experiment: Cell cycle arrest in human 786-O cells assessed as accumulation at G2/M phase at 1 uM after 72 hrs by propidium iodide staining based flow cytometric method (reference value: 12.29%); type: functional
786-0 [7] = experiment: Induction of apoptosis in human 786-O cells assessed as late apoptotic cells at 2 uM after 24 hrs by Annexin-V-FITC/propidium iodide staining based flow cytometric method (reference value: 7%); type: functional
786-0 [8] = experiment: Cell cycle arrest in human 786-O cells assessed as accumulation at G0/G1 phase at 2 uM after 72 hrs by propidium iodide staining based flow cytometric method (reference value: 44.95%); type: functional
786-0 [9] = experiment: Induction of apoptosis in human 786-O cells assessed as live cells at 2 uM after 72 hrs by Annexin-V-FITC/propidium iodide staining based flow cytometric method (reference value: 82.2%); type: functional
786-0 [10] = experiment: Induction of apoptosis in human 786-O cells assessed as early apoptotic cells at 1 uM after 24 hrs by Annexin-V-FITC/propidium iodide staining based flow cytometric method (reference value: 1.6%); type: functional
786-0 [11] = experiment: Induction of apoptosis in human 786-O cells assessed as early apoptotic cells at 2 uM after 72 hrs by Annexin-V-FITC/propidium iodide staining based flow cytometric method (reference value: 1.2%); type: functional
786-0 [12] = experiment: Induction of apoptosis in human 786-O cells assessed as live cells at 1 uM after 24 hrs by Annexin-V-FITC/propidium iodide staining based flow cytometric method (reference value: 81.4%); type: functional
786-0 [13] = experiment: Cell cycle arrest in human 786-O cells assessed as accumulation at G0/G1 phase at 1 uM after 24 hrs by propidium iodide staining based flow cytometric method (reference value: 42.07%); type: functional
786-0 [14] = experiment: Induction of apoptosis in human 786-O cells assessed as late apoptotic cells at 1 uM after 72 hrs by Annexin-V-FITC/propidium iodide staining based flow cytometric method (reference value: 4.2%); type: functional
786-0 [15] = experiment: Induction of apoptosis in human 786-O cells assessed as late apoptotic cells at 2 uM after 72 hrs by Annexin-V-FITC/propidium iodide staining based flow cytometric method (reference value: 4.2%); type: functional
786-0 [16] = experiment: Cell cycle arrest in human 786-O cells assessed as accumulation at S phase at 2 uM after 24 hrs by propidium iodide staining based flow cytometric method (reference value: 47.35%); type: functional
786-0 [17] = experiment: Cell cycle arrest in human 786-O cells assessed as accumulation at S phase at 1 uM after 72 hrs by propidium iodide staining based flow cytometric method (reference value: 42.76%); type: functional
786-0 [18] = experiment: Induction of apoptosis in human 786-O cells assessed as necrotic cells at 1 uM after 72 hrs by Annexin-V-FITC/propidium iodide staining based flow cytometric method (reference value: 12.5%); type: functional
786-0 [19] = experiment: Induction of apoptosis in human 786-O cells assessed as live cells at 1 uM after 72 hrs by Annexin-V-FITC/propidium iodide staining based flow cytometric method (reference value: 82.2%); type: functional
786-0 [20] = experiment: Induction of apoptosis in human 786-O cells assessed as early apoptotic cells at 1 uM after 72 hrs by Annexin-V-FITC/propidium iodide staining based flow cytometric method (reference value: 1.2%); type: functional
786-0 [21] = experiment: Induction of apoptosis in human 786-O cells assessed as late apoptotic cells at 1 uM after 24 hrs by Annexin-V-FITC/propidium iodide staining based flow cytometric method (reference value: 7%); type: functional
786-0 [22] = experiment: Induction of apoptosis in human 786-O cells assessed as live cells at 2 uM after 24 hrs by Annexin-V-FITC/propidium iodide staining based flow cytometric method (reference value: 81.4%); type: functional
786-0 [23] = experiment: Induction of apoptosis in human 786-O cells assessed as necrotic cells at 2 uM after 24 hrs by Annexin-V-FITC/propidium iodide staining based flow cytometric method (reference value: 10%); type: functional
786-0 [24] = experiment: Cell cycle arrest in human 786-O cells assessed as accumulation at G2/M phase at 1 uM after 24 hrs by propidium iodide staining based flow cytometric method (reference value: 10.58%); type: functional
786-0 [25] = experiment: Cell cycle arrest in human 786-O cells assessed as accumulation at S phase at 1 uM after 24 hrs by propidium iodide staining based flow cytometric method (reference value: 47.35%); type: functional
786-0 [26] = experiment: Induction of apoptosis in human 786-O cells assessed as early apoptotic cells at 2 uM after 24 hrs by Annexin-V-FITC/propidium iodide staining based flow cytometric method (reference value: 1.6%); type: functional
786-0 [27] = experiment: Induction of apoptosis in human 786-O cells assessed as necrotic cells at 2 uM after 72 hrs by Annexin-V-FITC/propidium iodide staining based flow cytometric method (reference value: 12.5%); type: functional
786-0 [28] = experiment: Cell cycle arrest in human 786-O cells assessed as accumulation at G2/M phase at 2 uM after 24 hrs by propidium iodide staining based flow cytometric method (reference value: 10.58%); type: functional
786-0 [29] = experiment: Induction of apoptosis in human 786-O cells assessed as necrotic cells at 1 uM after 24 hrs by Annexin-V-FITC/propidium iodide staining based flow cytometric method (reference value: 10%); type: functional
786-0 [30] = experiment: Cell cycle arrest in human 786-O cells assessed as accumulation at G0/G1 phase at 2 uM after 24 hrs by propidium iodide staining based flow cytometric method (reference value: 42.07%); type: functional
786-0 [31] = experiment: Cell cycle arrest in human 786-O cells assessed as accumulation at S phase at 2 uM after 72 hrs by propidium iodide staining based flow cytometric method (reference value: 42.76%); type: functional

SMILES: C[C@]1(COC(=O)c2ccc([N+](=O)[O-])cc2)CCC[C@]2(C)[C@H]3COC(=O)C3=C[C@@H](O)[C@@H]12
- inhibition (RAW264.7 [1]): 16%
- pIC50 (OS-RC-2): 4.64
- pIC50 (786-0 [2]): 4.62
- pIC50 (ACHN): 4.52
- Activity (RAW264.7 [3]): Non-Toxic

SMILES: C[C@]1(COC(=O)c2ccc([N+](=O)[O-])cc2)CCC[C@@]2(C)[C@H]1[C@H](O)C=C1C(=O)OC[C@@]12O
- pIC50 (OS-RC-2): 5.09
- pIC50 (786-0 [2]): 5.37
- pIC50 (ACHN): 4.96

SMILES: CC(=O)OC[C@@]1(C)CCC[C@@]2(C)[C@H]1[C@H](OC(=O)c1ccc([N+](=O)[O-])cc1)C=C1C(=O)OC[C@@]12O
- Activity (786-0 [4]): 54.16%
- Activity (786-0 [5]): 13.38%
- Activity (786-0 [6]): 13.06%
- Activity (786-0 [7]): 6.5%
- Activity (786-0 [8]): 51.06%
- Activity (786-0 [9]): 58.3%
- Activity (786-0 [10]): 1.3%
- pIC50 (OS-RC-2): 5.28
- Activity (786-0 [11]): 1%
- Activity (786-0 [12]): 78.6%
- Activity (786-0 [13]): 38%
- Activity (786-0 [14]): 5%
- Activity (786-0 [15]): 9.1%
- Activity (786-0 [16]): 49.91%
- Activity (786-0 [17]): 32.77%
- Activity (786-0 [18]): 18.6%
- Activity (786-0 [19]): 74.7%
- Activity (786-0 [20]): 1.7%
- Activity (786-0 [21]): 4.3%
- Activity (786-0 [22]): 66.5%
- Activity (786-0 [23]): 26%
- Activity (786-0 [24]): 8.53%
- Activity (786-0 [25]): 47%
- Activity (786-0 [26]): 1.1%
- Activity (786-0 [27]): 31.5%
- pIC50 (786-0 [2]): 5.64
- Activity (786-0 [28]): 7.86%
- pIC50 (ACHN): 5.39
- Activity (786-0 [29]): 15.8%
- Activity (RAW264.7 [3]): Non-Toxic
- Activity (786-0 [30]): 42.23%
- Activity (786-0 [31]): 35.56%

SMILES: CNC(=O)c1cc(Oc2ccc(NC(=O)Nc3ccc(Cl)c(C(F)(F)F)c3)cc2)ccn1 [SORAFENIB]
- pIC50 (OS-RC-2): 5.15
- pIC50 (786-0 [2]): 5.31
- pIC50 (ACHN): 5.47

SMILES: CC(=O)OC[C@@]1(C)CCC[C@]2(C)[C@H]3COC(=O)C3=C[C@@H](OC(=O)c3ccc([N+](=O)[O-])cc3)[C@@H]12
- pIC50 (OS-RC-2): 4.96
- pIC50 (786-0 [2]): 4.85
- pIC50 (ACHN): 4.89
- Activity (RAW264.7 [3]): Non-Toxic

SMILES: CO[C@H]1C2=C(COC2=O)[C@@]2(C)CCC[C@](C)(CO)[C@@H]2[C@@H]1O
- Activity (RAW264.7 [3]): Non-Toxic

SMILES: C[C@]1(CO)CCC[C@]2(C)[C@H]3COC(=O)C3=C[C@@H](OC(=O)c3ccc([N+](=O)[O-])cc3)[C@@H]12
- pIC50 (OS-RC-2): 4.52
- pIC50 (786-0 [2]): 4.70
- pIC50 (ACHN): 4.60

SMILES: C[C@]1(CO)CCC[C@@]2(C)[C@H]1[C@H](OC(=O)c1ccc([N+](=O)[O-])cc1)C=C1C(=O)OC[C@@]12O
- pIC50 (OS-RC-2): 5.82
- pIC50 (786-0 [2]): 6.05
- pIC50 (ACHN): 5.82
